Assay results published in ChEMBL document CHEMBL1255410, “Activity of the investigational fluoroquinolone finafloxacin against ciprofloxacin-sensitive and -resistant Acinetobacter baumannii isolates” (2010).
Values after ≈ are worked out from the molar mass of the structure shown.

Assays:
Assay type in all cases: functional
Acinetobacter baumannii [1] = assay: Antimicrobial activity against Acinetobacter baumannii isolate 29 harboring GyrA Ser83-Leu mutation at pH 5.8
How it was run: (§1)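 MIC by agar dilution on Mueller-Hinton agar acidified to pH 5.8 with HCl before antibiotic-containing plates were poured. Agar pH was rechecked once the agar had solidified. Isolates had characterized gyrA/parC genes. Plates for both drugs were made the same day from fresh media, and MICs were read in parallel with the standard-pH set.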

Acinetobacter baumannii [2] = assay: Antimicrobial activity against Acinetobacter baumannii isolate 3 at pH 7.2
How it was run: (§2)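 MIC by agar dilution on Mueller-Hinton agar under standard conditions (pH 7.2), against isolates with characterized gyrA/parC genes. Agar pH was checked after solidifying. Plates for both drugs were prepared the same day from freshly made media, and MICs were determined simultaneously with the pH 5.8 set.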

Acinetobacter baumannii [3] = assay: Antimicrobial activity against Acinetobacter baumannii isolate 61 harboring GyrA Ser83-Leu and ParC Ser80-Leu mutation at pH 7.2
How it was run: (§3)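 Agar dilution MIC on Mueller-Hinton agar under standard conditions (pH 7.2). Antibiotic-containing plates were made the same day from freshly prepared medium. Agar pH was checked after solidifying. Both fluoroquinolones were tested simultaneously against A. baumannii isolates with characterized gyrA/parC genes. MICs are in μg/ml.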

Acinetobacter baumannii [4] = assay: Antimicrobial activity against Acinetobacter baumannii isolate 31 harboring GyrA Ser83-Leu mutation at pH 5.8; how it was run: as §1
Acinetobacter baumannii [5] = assay: Antimicrobial activity against Acinetobacter baumannii isolate 52 harboring GyrA Ser83-Leu and ParC Ser80-Leu mutation at pH 7.2
How it was run: (§4)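 Agar dilution MIC on Mueller-Hinton agar. For the acidic condition, HCl was added to bring the agar to pH 5.8 before pouring the antibiotic plates, and the pH was checked after the agar set. The standard condition was pH 7.2. Both drugs' plates were made the same day from fresh medium, and MICs were read at the same time.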

Acinetobacter baumannii [6] = assay: Antimicrobial activity against Acinetobacter baumannii isolate 27 harboring GyrA Ser83-Leu mutation at pH 7.2; how it was run: as §2
Acinetobacter baumannii [7] = assay: Antimicrobial activity against Acinetobacter baumannii isolate 55 harboring GyrA Ser83-Leu and ParC Ser80-Leu mutation at pH 7.2; how it was run: as §3
Acinetobacter baumannii [8] = assay: Antimicrobial activity against Acinetobacter baumannii isolate 19 harboring GyrA Ser83-Leu mutation at pH 7.2; how it was run: as §2
Acinetobacter baumannii [9] = assay: Antimicrobial activity against Acinetobacter baumannii isolate 51 harboring GyrA Ser83-Leu and ParC Ser80-Leu mutation at pH 7.2; how it was run: as §4
Acinetobacter baumannii [10] = assay: Antimicrobial activity against Acinetobacter baumannii isolate 47 harboring GyrA Ser83-Leu and ParC Ser80-Phe mutation at pH 7.2; how it was run: as §4
Acinetobacter baumannii [11] = assay: Antimicrobial activity against adeB overexpressing Acinetobacter baumannii isolate 68 harboring GyrA Ser83-Leu and ParC Ser80-Leu mutation at pH 7.2; how it was run: as §3
Acinetobacter baumannii [12] = assay: Antimicrobial activity against Acinetobacter baumannii isolate 45 harboring GyrA Ser83-Leu and ParC Ser80-Leu mutation at pH 7.2; how it was run: as §4
Acinetobacter baumannii [13] = assay: Antimicrobial activity against Acinetobacter baumannii isolate 46 harboring GyrA Ser83-Leu and ParC Ser80-Leu mutation at pH 7.2; how it was run: as §4

With O=C(O)c1cn(C2CC2)c2cc(N3CCNCC3)c(F)cc2c1=O [CIPROFLOXACIN] the MIC (Acinetobacter baumannii [1]) was 32 µg/mL (≈ 96.6 µM), the MIC (Acinetobacter baumannii [2]) was 0.12 µg/mL (≈ 0.362 µM) and the MIC (Acinetobacter baumannii [3]) was 128 µg/mL (≈ 386 µM). For the same compound, the MIC (Acinetobacter baumannii [4]) was 32 µg/mL (≈ 96.6 µM), the MIC (Acinetobacter baumannii [5]) was 128 µg/mL (≈ 386 µM) and the MIC (Acinetobacter baumannii [6]) was 4 µg/mL (≈ 12.1 µM). The MIC (Acinetobacter baumannii [7]) was 128 µg/mL (≈ 386 µM), the MIC (Acinetobacter baumannii [8]) was 1 µg/mL (≈ 3.02 µM) and the MIC (Acinetobacter baumannii [9]) was 128 µg/mL (≈ 386 µM).

Compound N#Cc1c(N2C[C@@H]3NCCO[C@H]3C2)c(F)cc2c(=O)c(C(=O)O)cn(C3CC3)c12 [FINAFLOXACIN] has an MIC (Acinetobacter baumannii [1]) of 4 µg/mL (≈ 10 µM), an MIC (Acinetobacter baumannii [10]) of 32 µg/mL (≈ 80.3 µM) and an MIC (Acinetobacter baumannii [2]) of 0.12 µg/mL (≈ 0.301 µM). For the same compound, the MIC (Acinetobacter baumannii [11]) was 64 µg/mL (≈ 161 µM), the MIC (Acinetobacter baumannii [3]) was 64 µg/mL (≈ 161 µM) and the MIC (Acinetobacter baumannii [4]) was 1 µg/mL (≈ 2.51 µM). The MIC (Acinetobacter baumannii [5]) was 32 µg/mL (≈ 80.3 µM), the MIC (Acinetobacter baumannii [6]) was 16 µg/mL (≈ 40.2 µM) and the MIC (Acinetobacter baumannii [7]) was 32 µg/mL (≈ 80.3 µM). It also gave an MIC (Acinetobacter baumannii [8]) of 0.5 µg/mL (≈ 1.26 µM), an MIC (Acinetobacter baumannii [12]) of 16 µg/mL (≈ 40.2 µM) and an MIC (Acinetobacter baumannii [13]) of 16 µg/mL (≈ 40.2 µM). For the same compound, the MIC (Acinetobacter baumannii [9]) was 32 µg/mL (≈ 80.3 µM).
